SENP8 block-1 – SENP8 protease inhibitors, primary screen, biochemical, luminescence; Sentrin-specific protease 8 (Homo sapiens), Q96LD8; purified SENP8, Z-RLRGG-aminoluciferin cleavage; inhibition, % at 10 µM; 330,000 tested, 1.2% active; in the data active = inhibition above about 50%
Target sequence (Q96LD8 whole entry, looked up): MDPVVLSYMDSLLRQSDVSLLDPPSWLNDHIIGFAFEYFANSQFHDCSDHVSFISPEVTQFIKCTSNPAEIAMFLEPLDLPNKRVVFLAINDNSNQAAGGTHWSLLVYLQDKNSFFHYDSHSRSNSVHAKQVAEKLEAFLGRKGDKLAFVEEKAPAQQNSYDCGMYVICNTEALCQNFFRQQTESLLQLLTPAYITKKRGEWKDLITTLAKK
SENP8 block-2 – human SENP8 protease inhibitors, primary screen, biochemical, fluorescence, Nedd8 protein substrate, uHTS. recombinant SENP8. 360,000 tested, 0.64% active. inhibition, % at 20 µM. Sentrin-specific protease 8 (Homo sapiens), Q96LD8; in the data active = inhibition mostly above about 40%, no sharp cut-off; inactive = mostly below about 27%
SENP7 block – SENP7 protease inhibitors, primary screen, biochemical, luminescence, uHTS; recombinant SENP7, Z-RLRGG-aminoluciferin luminescence, 40 min; 330,000 tested, 1.5% active; Sentrin-specific protease 7 (Homo sapiens), Q9BQF6; inhibition, % at 5 µM;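 active = inhibition above about 50% at the single test dose, limit read from the data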;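 also: plate controls were DMSO with enzyme for no effect and no enzyme buffer wells for full effect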
SENP1 FRET inh – human SENP1 catalytic domain inhibitors, primary screen, biochemical, FRET, uHTS | 360,000 tested, 0.21% active | Sentrin-specific protease 1 (Homo sapiens), Q9P0U3 | inhibition, % at 10 µM | recombinant SENP1 catalytic domain, CyPet-SUMO1-YPet FRET cleavage | AID 624204, 2012;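 active = inhibition at least 30% at 10 µM, raw YFP signal under a set limit, fluorescence ratio 0.5 to 1.5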;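 also: 0% = enzyme with DMSO and 100% = no enzyme wells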
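Material: hSENP1 catalytic domain, recombinant; medium: Tris pH 8 with BME, BSA, NP40 and catalase; compound: single concentration of 10 µM compound, 0.5% DMSO final; technique: FRET read of cyan and yellow fluorescence; timing: 50 min enzyme reaction, room temperature, light-protected; reagent: SFCypet-SUMO1-SFYpet substrate at 25 nM; control set: no-enzyme low, enzyme-DMSO high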
UCH37 DUB inh – inhibitors of human UCH37 deubiquitinase, primary screen, biochemical, Ub-AMC cleavage, fluorescence. Ubiquitin carboxyl-terminal hydrolase isozyme L5 (Homo sapiens), Q9Y5K5. inhibition, % (concentration not given with the values). 330,000 tested, 0.33% active. purified proteasome/UCH37;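 active = mean inhibition over replicate wells above about 20%, limit read from the data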;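 also: 0% = compound-free wells with enzyme and 100% = wells lacking proteasome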
Target sequence (Q9Y5K5 whole entry, looked up): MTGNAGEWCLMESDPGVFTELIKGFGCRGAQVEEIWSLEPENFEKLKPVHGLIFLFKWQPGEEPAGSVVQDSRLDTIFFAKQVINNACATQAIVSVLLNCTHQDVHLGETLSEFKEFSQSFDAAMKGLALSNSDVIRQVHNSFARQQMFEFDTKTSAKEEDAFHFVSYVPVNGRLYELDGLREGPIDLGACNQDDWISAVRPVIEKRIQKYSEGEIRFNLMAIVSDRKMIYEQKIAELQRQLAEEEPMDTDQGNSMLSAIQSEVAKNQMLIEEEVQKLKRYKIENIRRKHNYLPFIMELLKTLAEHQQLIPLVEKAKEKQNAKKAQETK
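system = Proteasome-associated human UCH37 deubiquitinase | amount = 0.15 nM proteasome as dispensed | medium = pH 7.4 Tris-HCl (50 mM) with ovalbumin, ATP-MgCl2, DTT | incubation = 30 min preincubation with enzyme, 25 min cleavage at room temperature | detection = AMC fluorescence 355/460 nm | read-out basis = percent inhibition | controls = no-proteasome and no-compound wells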
SENP6 inh – SENP6 protease inhibitors, primary screen, biochemical, luminescence, uHTS | AID 2599, 2010 | Recombinant SENP6 catalytic domain, aminoluciferin luminescence | inhibition, % at 10 µM | 330,000 tested, 1.8% active;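 active = inhibition above about 50% at the single tested dose, limit read from the data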;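 also: plate controls were DMSO wells with enzyme for no effect and DMSO wells lacking enzyme for full effect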
SENP8 confirm – SENP8 protease inhibitors, retest, confirmation, biochemical, luminescence, single concentration | shares compounds with SENP7 block | Recombinant SENP8, Z-RLRGG-aminoluciferin luminescence, 60 min | inhibition, % at 12.5 µM | 6,200 tested, 40% active | AID 488912, 2010;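 active = mean inhibition across replicates above about 50%, limit read from the data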
SENP6 confirm – SENP6 protease inhibitors, confirmation, biochemical, luminescence, single concentration. shares compounds with SENP7 block. recombinant SENP6, Z-RLRGG-aminoluciferin luminescence. inhibition, % at 12.5 µM. 6,200 tested, 58% active. AID 488915, 2010
SENP7 conf – SENP7 protease inhibitors, retest, confirmation, biochemical, luminescence, single concentration. shares compounds with SENP7 block. recombinant SENP7, Z-RLRGG-aminoluciferin luminescence, 40 min. inhibition, % at 12.5 µM. 6,200 tested, 69% active. AID 488917, 2010
Casp3 SENP sel – caspase-3 protease inhibitors, confirmation, selectivity assay for SENP inhibitor project, biochemical, single concentration | inhibition, % at 12.5 µM | 6,200 tested, 60% active | purified caspase-3, Z-DEVD-aminoluciferin luminescence, 60 min | shares compounds with SENP7 block;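 active = mean inhibition above about 50%, limit read from the data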;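 also: plate controls were enzyme with DMSO for no effect and wells without caspase-3 for full effect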
SENP luc ctr – interferes with luciferase luminescence in SENP counter-screen | shares compounds with SENP7 block | Pre-incubated SENP8/Z-RLRGG-aminoluciferin, luciferase luminescence interference | inhibition, % at 12.5 µM | 6,200 tested, 39% active | AID 488919;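 active = mean inhibition above about 50% when retested at one dose, limit read from the data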;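 also: plate controls were DMSO wells with completed reaction for no effect and substrate without enzyme for full effect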
Active calls of the source: *. An excerpt weighted towards active compounds, which were near 2.6% of everything screened.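 The calls were made as follows, unless noted: active = mean inhibition above about 50% in the one-dose retest (limit read from the data); inactive = the rest.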

Screening O=C(NN=Cc1cccc([N+](=O)[O-])c1)c1nc2ccccc2c(=O)[nH]1 returned UCH37 DUB inh 7.
Screening CN(C)c1ccc(Nc2nc(-c3cccnc3)cs2)cc1 returned SENP8 block-1 87*, SENP8 block-2 24, SENP7 block 89*, SENP1 FRET inh 1, UCH37 DUB inh 0, SENP6 inh 88*, SENP8 confirm 43, SENP6 confirm 78*, SENP7 conf 96*, Casp3 SENP sel 92* and SENP luc ctr 32.
COc1cc([N+](=O)[O-])cc(C=NNC(=O)C(O)(c2ccccc2)c2ccccc2)c1O was read as UCH37 DUB inh 12.
For CN(C)c1ccc(/C=N/n2ncc3ccccc32)cc1 the results were SENP8 block-1 68*, SENP8 block-2 -252, SENP7 block 2, SENP1 FRET inh -17, SENP6 inh 76*, SENP8 confirm -5, SENP6 confirm 85*, SENP7 conf 97*, Casp3 SENP sel 70* and SENP luc ctr 43.
For COc1ccc(CC(C)=NNC(=O)c2cccnc2)cc1 the results were UCH37 DUB inh 3.
`CC1=NN(C(N)=S)C(=O)C1N=Nc1ccc(C)cc1C` (centres undefined) gave SENP8 block-1 81*, SENP7 block 68*, UCH37 DUB inh -4, SENP6 inh 92*, SENP8 confirm 41, SENP6 confirm 58*, SENP7 conf 70*, Casp3 SENP sel 68* and SENP luc ctr 29.
Cc1cccc(-c2cnn(-c3ccccc3)c2N)c1 was read as SENP8 block-1 44, SENP8 block-2 7, SENP7 block 66*, SENP1 FRET inh -1, UCH37 DUB inh 5, SENP6 inh 50*, SENP8 confirm 42, SENP6 confirm 42, SENP7 conf 81*, Casp3 SENP sel 64* and SENP luc ctr 64*.
`O=C(N/N=C/c1ccc(OC(=O)c2cccs2)cc1)c1cccc(F)c1` gave SENP8 block-1 3, SENP8 block-2 17, SENP7 block 72*, SENP1 FRET inh 1, SENP6 inh 16, SENP8 confirm -9, SENP6 confirm -4, SENP7 conf -4, Casp3 SENP sel 25 and SENP luc ctr 4.
Screening COc1ccc(/C=C/c2ccc3cccc(O)c3n2)cc1Br returned SENP8 block-1 20, SENP8 block-2 -52, SENP7 block 63*, SENP1 FRET inh 2, UCH37 DUB inh -1, SENP6 inh 44, SENP8 confirm -28, SENP6 confirm -17, SENP7 conf -6, Casp3 SENP sel -2 and SENP luc ctr -5.
`CN1CCc2c(sc(NC(=O)c3ccc4ccccc4c3)c2C(N)=O)C1` gave SENP8 block-1 67*, SENP8 block-2 -315, SENP7 block 68*, SENP1 FRET inh -19, SENP6 inh 62*, SENP8 confirm 59*, SENP6 confirm 61*, SENP7 conf 88*, Casp3 SENP sel 61* and SENP luc ctr 44.
Screening COc1cc(/C=C2/SC(=O)NC2=O)ccc1OC(=O)c1ccco1 returned SENP8 block-1 82*, SENP8 block-2 -15, SENP7 block 85*, SENP1 FRET inh 5, UCH37 DUB inh 5, SENP6 inh 88*, SENP8 confirm 58*, SENP6 confirm 74*, SENP7 conf 24, Casp3 SENP sel 61* and SENP luc ctr 22.
Screening CCN(CC)S(=O)(=O)c1ccc2oc(Nc3ccccc3)nc2c1 returned SENP8 block-1 32, SENP8 block-2 15, SENP7 block 31, SENP1 FRET inh 1, UCH37 DUB inh 2, SENP6 inh 55*, SENP8 confirm 28, SENP6 confirm 24, SENP7 conf 71*, Casp3 SENP sel 25 and SENP luc ctr -2.
Screening c1ccc(-c2nccc(-c3ccc4c(c3)OCO4)n2)cc1 returned SENP8 block-1 -8, SENP8 block-2 -353, SENP7 block 1, SENP1 FRET inh -2, UCH37 DUB inh -7 and SENP6 inh 27.
For O=C(O)c1cccc(N/N=C/c2ccc(OC(F)(F)F)cc2)c1 the results were SENP8 block-1 98*, SENP8 block-2 12, SENP7 block 34, SENP1 FRET inh 0, SENP6 inh 99*, SENP8 confirm -6, SENP6 confirm 100*, SENP7 conf 103*, Casp3 SENP sel 94* and SENP luc ctr 99*.
Cc1ccccc1N=Nc1ccc(O)c2ncccc12 was read as SENP8 block-2 24, SENP1 FRET inh 2 and UCH37 DUB inh 3.
For Cc1ccc(C=NNC(=O)Cc2c[nH]c3ccccc23)c(C)c1 the results were UCH37 DUB inh 2.
For Cc1cc(O)c(C=NOCc2ccc(Cl)cc2Cl)c(=O)o1 the results were UCH37 DUB inh 2.
`O=C(NCCC1=CCCCC1)C1CCN(S(=O)(=O)c2ccccc2)CC1` gave SENP8 block-1 6, SENP8 block-2 12, SENP7 block 3, SENP1 FRET inh 2, UCH37 DUB inh 0 and SENP6 inh 2.

Assay outcomes: PubChem BioAssay, several laboratories
